In brackets after ≈: the same amount, converted by molar mass. Non-standard residues stand in square brackets, D forms with d. Residues, ends and D or L forms follow the SMILES beside them. *: point of attachment. Palmitoyl = CCCCCCCCCCCCCCCC(=O)*; 12Ado = NCCCCCCCCCCCC(=O)O

A short description of series [1]: Cytotoxicity against human RBC assessed as hemolysis. In kind it is organism-based. The following applies: human red blood cells (RBC), read-out: LC50 (the source's name). Summed up:
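Human red blood cells at 1% hematocrit incubated 3 h at 37°C with the compound in PBS (50 mM sodium phosphate, 150 mM NaCl, pH 7.4). Value is the concentration giving 50% hemolysis (LC50, μM). Values are rounded up to the nearest half unit, as means ± standard deviations of at least four independent experiments run in duplicate.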

Series [2] has as its system Lipid bilayer. Description: Apparent affinity to phospholipid membrane in cell-free system at low concentration range of 0.16 to 2.5 uM. Summed up: (§1)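 Surface plasmon resonance on a POPC-POPG (3:1) small-unilamellar-vesicle bilayer on an L1 chip. Compound was in PBS pH 7.4 at the low series (0.16, 0.31, 0.62, 1.25, 2.5 μM), duplicate injections each. Affinity constants were calculated with a two-step binding model from the average of five duplicated binding curves.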

In series [3] the test system is Escherichia coli. Description: Antimicrobial activity against Escherichia coli ATCC 35218 by microdilution method. In kind it is functional. Summed up: (§2)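 Overnight LB cultures were diluted 10,000-fold and used at 2 × 105 to 4 × 10^5 CFU/ml (LB pH 7.4). They were mixed 1:1 with compound in twofold serial dilutions from 0 to 50 μΜ. Plates were incubated overnight at 37°C and read by OD620. The MIC is the concentration giving 100% inhibition. Values are from at least two independent assays run in duplicate.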

The test system of series [4] is Pseudomonas aeruginosa. Description: Antimicrobial activity against Pseudomonas aeruginosa ATCC 9027 by microdilution method. In kind it is functional. Put shortly: as §2
Series [5] has as its system Lipid bilayer. The series is described as follows: Apparent affinity to phospholipid membrane in cell-free system at high concentration range of 3.1 to 50 uM. Put shortly:
(§3)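 SPR on an L1 chip, with small unilamellar vesicles of POPC-POPG (3:1 molar ratio) as the bilayer. Compound was in PBS pH 7.4 and injected in the high series (3.1, 6.25, 12.5, 25, 50 μM), two injections per concentration. Association and dissociation curves were fitted to a two-step binding model. Constants come from five duplicated curves.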

Series [6] has as its system Lipid bilayer. Description: Adhesion affinity to phospholipid membrane in cell-free system at high concentration range of 3.1 to 50 uM. Put shortly:
as §3

The subject of series [7] is Staphylococcus aureus. The series is described as follows: Antimicrobial activity against Staphylococcus aureus ATCC 25923 by microdilution method. In kind it is functional. Put shortly: as §2
For series [8], the system named is Lipid bilayer. Description: Adhesion affinity to phospholipid membrane in cell-free system at low concentration range of 0.16 to 2.5 uM. Put shortly: as §1
Series [9] relates to Enterococcus faecalis. Description: Antimicrobial activity against Enterococcus faecalis ATCC 29212 by microdilution method. In kind it is functional. Summed up:
as §2
Background: Broth dilution looks for growth in wells or tubes with falling amounts of substance.

In general, MBC refers to the lowest tested concentration that kills the bacteria rather than only halting them. By MIC is commonly meant the lowest concentration found to suppress growth. Read a high MIC as a less susceptible organism. As for `CCCCCC/C=C\CCCCCCCC(=O)N[C@@H](CCCCN)C(=O)N[C@@H](CCCCN)C(=O)NCCCCCCCCCCCC(=O)N[C@@H](CCCCN)C(N)=O`, in [1], the HC50 turned out to be 8.5 µM. Besides, the Kapp is 1.7 ×10⁷ /M in series [2] and 4.5 ×10⁷ /M in series [5]. Also, the MBC in series [3] worked out at 12.5 µM (≈ 10.4 µg/mL); in series [4], 50 µM (≈ 41.8 µg/mL); in series [7] it was 6 µM (≈ 5.01 µg/mL); in [9], 6 µM (≈ 5.01 µg/mL). The MIC in series [3] came to 6 µM (≈ 5.01 µg/mL); in series [4] it was 12.5 µM (≈ 10.4 µg/mL); in [7] it was 3 µM (≈ 2.51 µg/mL). For the same molecule, the K in [6] amounted to 1.5 ×10⁶ /M; in [8], 2.1 ×10⁶ /M.

Regarding `CCCCCCCCCCCCCCCC(=O)N[C@@H](CCCCN)C(=O)N[C@@H](CCCCN)C(=O)NCCCCCCCCCCCC(=O)N[C@@H](CCCCN)C(N)=O` (Palmitoyl-KK[12Ado]K-NH2), the HC50 in [1] was 15 µM. Further, the Kapp worked out at 8.3 ×10⁷ /M in series [2] and 4.3 ×10⁴ /M in [5]. The MBC was over 50 µM in series [3], over 50 µM in series [4], over 25 µM in series [7] and over 25 µM in [9]. Moreover, the MIC in [3] is 25 µM (≈ 20.9 µg/mL); in series [4] it was over 25 µM; in series [7] it was 6 µM (≈ 5.02 µg/mL). Moreover, the K in [6] was 4.3 ×10⁵ /M; in series [8] it was 2.2 ×10⁶ /M.

For the origin of these results see ChEMBL document CHEMBL1275571, “Impact of self-assembly properties on antibacterial activity of short acyl-lysine oligomers” (Antimicrob Agents Chemother, 2008).
